In ChEMBL document CHEMBL1629527, “In vitro antifungal activities of bis(alkylpyridinium)alkane compounds against pathogenic yeasts and molds” (Antimicrob Agents Chemother, 2010):

Experiments:
Candida dubliniensis [1] = experiment: Antifungal activity against Candida dubliniensis after 24 to 72 hrs by broth microdilution method; type: functional
Summary of the method: (§1)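 Broth microdilution MIC per CLSI M27-A3 (yeasts) or M38-A2 (molds). RPMI 1640 with L-glutamine, without bicarbonate, buffered to pH 7.0 with 0.165 M MOPS. Final test range for the compounds was 0.175–87.5 μM. Incubation at 35°C with visual reading at 24–72 h. MIC was the lowest concentration giving 100% inhibition versus the growth control (azoles 50% or 100%, by organism). Each isolate was run in duplicate in two independent experiments.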

Candida tropicalis [2] = experiment: Antifungal activity against Candida tropicalis after 48 to 72 hrs; type: functional; conditions: for MFC: Candida tropicalis
Summary of the method: (§2)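 MFC: after the MIC read, 30-μl aliquots from each well without visible growth were plated onto Sabouraud dextrose agar and incubated at 35°C. Reading was at 48–72 h for yeasts and up to 7 days for molds. MFC was the lowest concentration with no colonies.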

Pichia kudriavzevii [3] = experiment: Antifungal activity against Candida krusei ATCC 6258 after 24 to 72 hrs by broth microdilution method; type: functional; summary of the method: as §1
Rhizopus arrhizus [4] = experiment: Antifungal activity against Rhizopus oryzae 05-203111 after 24 to 72 hrs by broth microdilution method; type: functional
Summary of the method: (§3)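 Mold isolates subcultured on potato dextrose agar, then tested by CLSI M38-A2 broth microdilution in RPMI 1640 (L-glutamine, no bicarbonate) buffered to pH 7.0 with 0.165 M MOPS. Compounds were dissolved in water and tested at a final 0.175–87.5 μM. Plates were incubated at 35°C. MIC was read visually as the lowest concentration giving 100% inhibition versus the growth control. Each isolate was run in duplicate in two independent experiments.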

Cryptococcus neoformans [5] = experiment: Antifungal activity against Cryptococcus neoformans ATCC 90112 after 24 to 72 hrs by broth microdilution method; type: functional; summary of the method: as §1
Candida albicans [6] = experiment: Antifungal activity against Candida albicans after 48 to 72 hrs; type: functional; conditions: for MFC: Candida albicans; summary of the method: as §2
Candida albicans [7] = experiment: Antifungal activity against Candida albicans ATCC 10231 after 24 to 72 hrs by broth microdilution method; type: functional; summary of the method: as §1
Lomentospora prolificans = experiment: Antifungal activity against Scedosporium prolificans 05-203060 after 24 to 72 hrs by broth microdilution method; type: functional; summary of the method: as §3
Nakaseomyces glabratus [8] = experiment: Antifungal activity against Candida glabrata after 48 to 72 hrs; type: functional; conditions: for MFC: Nakaseomyces glabratus; summary of the method: as §2
Candida parapsilosis [9] = experiment: Antifungal activity against Candida parapsilosis after 24 to 72 hrs by broth microdilution method; type: functional; conditions: Lodderomyces parapsilosis; summary of the method: as §1
Pichia kudriavzevii [10] = experiment: Antifungal activity against Candida krusei 04-202328 after 24 to 72 hrs by broth microdilution method; type: functional; summary of the method: as §1
Candida dubliniensis [11] = experiment: Antifungal activity against Candida dubliniensis after 48 to 72 hrs; type: functional; conditions: for MFC: Candida dubliniensis; summary of the method: as §2
Nakaseomyces glabratus [12] = experiment: Antifungal activity against Candida glabrata after 24 to 72 hrs by broth microdilution method; type: functional; summary of the method: as §1
Pichia kudriavzevii [13] = experiment: Antifungal activity against Candida krusei after 24 to 72 hrs by broth microdilution method; type: functional; summary of the method: as §1
Clavispora lusitaniae = experiment: Antifungal activity against Candida lusitaniae after 24 to 72 hrs by broth microdilution method; type: functional; summary of the method: as §1
Fusarium solani = experiment: Antifungal activity against Fusarium solani 04-203102 after 24 to 72 hrs by broth microdilution method; type: functional; summary of the method: as §3
[14] = system: Cryptococcus gattii species complex; experiment: Antifungal activity against Cryptococcus gattii after 24 to 72 hrs by broth microdilution method; type: functional, Cryptococcus bacillisporus; summary of the method: as §1
Candida parapsilosis [15] = experiment: Antifungal activity against Candida parapsilosis after 48 to 72 hrs; type: functional; conditions: for MFC: Lodderomyces parapsilosis; summary of the method: as §2
[16] = Antifungal activity against Exophiala jeanselmei 03-200268 after 24 to 72 hrs by broth microdilution method; type: functional; summary of the method: as §1
Candida tropicalis [17] = experiment: Antifungal activity against Candida tropicalis after 24 to 72 hrs by broth microdilution method; type: functional; summary of the method: as §1
Candida albicans [18] = experiment: Antifungal activity against Candida albicans ATCC 90028 after 24 to 72 hrs by broth microdilution method; type: functional; summary of the method: as §1
[19] = system: Meyerozyma guilliermondii; experiment: Antifungal activity against Candida guilliermondii after 24 to 72 hrs by broth microdilution method; type: functional; summary of the method: as §1
Candida albicans [20] = experiment: Antifungal activity against Candida albicans after 24 to 72 hrs by broth microdilution method; type: functional
Summary of the method: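 CLSI M27-A3 broth microdilution for yeasts in RPMI 1640 with L-glutamine and no bicarbonate, buffered with 0.165 M MOPS to pH 7.0. Compounds were dissolved in water and tested at 0.175–87.5 μM final, 35°C. MIC was read visually at 24–72 h as 100% inhibition versus growth control. For MFC, 30 μl from clear wells went onto SDA at 35°C for 48–72 h, reading the lowest concentration without colonies. Duplicates, two independent runs.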

Scedosporium apiospermum = experiment: Antifungal activity against Scedosporium apiospermum 05-203100 after 24 to 72 hrs by broth microdilution method; type: functional; summary of the method: as §3
Candida parapsilosis [21] = experiment: Antifungal activity against Candida parapsilosis ATCC 22019 after 24 to 72 hrs by broth microdilution method; type: functional; conditions: Lodderomyces parapsilosis; summary of the method: as §1
Aspergillus flavus = experiment: Antifungal activity against Aspergillus flavus ATCC 204304 after 24 to 72 hrs by broth microdilution method; type: functional; summary of the method: as §1
Rhizopus arrhizus [22] = experiment: Antifungal activity against Rhizopus oryzae 05-203111 after 48 to 72 hrs; type: functional
Summary of the method: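 After the broth microdilution MIC read, suspension from every well without visible growth was plated onto Sabouraud dextrose agar and incubated at 35°C, up to 7 days for molds. MFC was taken as the lowest drug concentration with no colonies.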

[23] = system: Meyerozyma guilliermondii; experiment: Antifungal activity against Candida guilliermondii after 48 to 72 hrs; type: functional; conditions: for MFC: Meyerozyma guilliermondii; summary of the method: as §2
Aspergillus fumigatus = experiment: Antifungal activity against Aspergillus fumigatus ATCC 204305 after 24 to 72 hrs by broth microdilution method; type: functional; summary of the method: as §1
Candida parapsilosis [24] = experiment: Antifungal activity against Candida parapsilosis 04-202398 after 24 to 72 hrs by broth microdilution method; type: functional; conditions: Lodderomyces parapsilosis; summary of the method: as §1
Exophiala spinifera = experiment: Antifungal activity against Exophiala spinifera 03-200803 after 24 to 72 hrs by broth microdilution method; type: functional; summary of the method: as §3
Pichia kudriavzevii [25] = experiment: Antifungal activity against Candida krusei after 48 to 72 hrs; type: functional; conditions: for MFC: Pichia kudriavzevii; summary of the method: as §2
Lichtheimia corymbifera = experiment: Antifungal activity against Absidia corymbifera 04-200170 after 24 to 72 hrs by broth microdilution method; type: functional; summary of the method: as §1
Cryptococcus neoformans [26] = experiment: Antifungal activity against Cryptococcus neoformans 05-202523 after 48 to 72 hrs; type: functional; summary of the method: as §2

## CCCCCc1cc[n+](CCCCCCCCCCCC[n+]2ccc(CCCCC)cc2)cc1.[Cl-].[Cl-]
Candida dubliniensis [1]
  MIC: 0.805 µg/mL
  MIC50: 0.75 µg/mL
  MIC90: 0.75 µg/mL
Candida tropicalis [2]
  MFC50: 0.75 µg/mL
  MFC90: 0.75 µg/mL
  MFC: 0.38 µg/mL
Pichia kudriavzevii [3]
  MIC: 5.9 µg/mL
Rhizopus arrhizus [4]
  MIC: 1.48 µg/mL
Cryptococcus neoformans [5]
  MIC: 1.48 µg/mL
Candida albicans [6]
  MFC50: 1.48 µg/mL
  MFC90: 1.48 µg/mL
  MFC: 0.75 µg/mL
Candida albicans [7]
  MIC: 1.48 µg/mL
Lomentospora prolificans
  MIC: 1.48 µg/mL
Nakaseomyces glabratus [8]
  MFC50: 1.48 µg/mL
  MFC90: 1.48 µg/mL
  MFC: 0.38 µg/mL
Candida parapsilosis [9]
  MIC: > 47 µg/mL
  MIC50: > 47 µg/mL
  MIC90: > 47 µg/mL
Pichia kudriavzevii [10]
  MIC: 11.8 µg/mL
Candida dubliniensis [11]
  MFC50: 0.75 µg/mL
  MFC90: 1.48 µg/mL
  MFC: 0.75 µg/mL
Nakaseomyces glabratus [12]
  MIC: 0.701 µg/mL
  MIC50: 0.75 µg/mL
  MIC90: 0.75 µg/mL
Pichia kudriavzevii [13]
  MIC: 2.25 µg/mL
  MIC50: 2.96 µg/mL
  MIC90: 5.91 µg/mL
Clavispora lusitaniae
  MIC: 0.86 µg/mL
  MIC50: 0.75 µg/mL
  MIC90: 1.48 µg/mL
Fusarium solani
  MIC: 47.3 µg/mL
[14]
  MIC: 1.06 µg/mL
  MIC50: 0.75 µg/mL
  MIC90: 1.48 µg/mL
Candida parapsilosis [15]
  MFC50: >47 µg/mL
  MFC90: >47 µg/mL
  MFC: > 47 µg/mL
[16]
  MIC: 1.48 µg/mL
Candida tropicalis [17]
  MIC: 0.702 µg/mL
  MIC50: 0.75 µg/mL
  MIC90: 0.75 µg/mL
Candida albicans [18]
  MIC: 1.48 µg/mL
[19]
  MIC: 0.569 µg/mL
  MIC50: 0.38 µg/mL
  MIC90: 0.75 µg/mL
Candida albicans [20]
  MIC50: 1.48 µg/mL
  MIC90: 1.48 µg/mL
Scedosporium apiospermum
  MIC: 2.96 µg/mL
Candida parapsilosis [21]
  MIC: 0.74 µg/mL
Aspergillus flavus
  MIC: 23.7 µg/mL
Rhizopus arrhizus [22]
  MFC: 5.9 µg/mL
[23]
  MFC50: 0.75 µg/mL
  MFC90: 0.75 µg/mL
  MFC: 0.38 µg/mL
Aspergillus fumigatus
  MIC: 47.3 µg/mL
Candida parapsilosis [24]
  MIC: 47.3 µg/mL
Exophiala spinifera
  MIC: 0.37 µg/mL
Pichia kudriavzevii [25]
  MFC50: 2.96 µg/mL
  MFC90: 5.91 µg/mL
  MFC: 0.38 µg/mL
Lichtheimia corymbifera
  MIC: > 47.3 µg/mL

## CCCCCCc1cc[n+](CCCCCCCCCCCC[n+]2ccc(CCCCCC)cc2)cc1.[Cl-].[Cl-]
Candida dubliniensis [1]
  MIC: 0.739 µg/mL
  MIC50: 0.79 µg/mL
  MIC90: 0.79 µg/mL
Candida tropicalis [2]
  MFC50: 1.56 µg/mL
  MFC90: 1.56 µg/mL
  MFC: 0.39 µg/mL
Pichia kudriavzevii [3]
  MIC: 3.2 µg/mL
Rhizopus arrhizus [4]
  MIC: 0.79 µg/mL
Cryptococcus neoformans [5]
  MIC: 0.79 µg/mL
Candida albicans [6]
  MFC50: 1.56 µg/mL
  MFC90: 1.56 µg/mL
  MFC: 1.56 µg/mL
Candida albicans [7]
  MIC: 0.79 µg/mL
Lomentospora prolificans
  MIC: 25.3 µg/mL
Nakaseomyces glabratus [8]
  MFC50: 1.56 µg/mL
  MFC90: 1.56 µg/mL
  MFC: 0.39 µg/mL
Candida parapsilosis [9]
  MIC: 28.6 µg/mL
  MIC50: 24.9 µg/mL
  MIC90: 49.5 µg/mL
Pichia kudriavzevii [10]
  MIC: 3.2 µg/mL
Candida dubliniensis [11]
  MFC50: 0.79 µg/mL
  MFC90: 0.79 µg/mL
  MFC: 0.79 µg/mL
Nakaseomyces glabratus [12]
  MIC: 0.739 µg/mL
  MIC50: 0.79 µg/mL
  MIC90: 0.79 µg/mL
Pichia kudriavzevii [13]
  MIC: 1.36 µg/mL
  MIC50: 1.56 µg/mL
  MIC90: 1.56 µg/mL
Clavispora lusitaniae
  MIC: 1.04 µg/mL
  MIC50: 0.79 µg/mL
  MIC90: 1.56 µg/mL
Fusarium solani
  MIC: 12.7 µg/mL
[14]
  MIC: 0.79 µg/mL
  MIC50: 0.79 µg/mL
  MIC90: 0.79 µg/mL
Candida parapsilosis [15]
  MFC50: 49.5 µg/mL
  MFC90: 49.5 µg/mL
  MFC: 24.9 µg/mL
[16]
  MIC: 0.79 µg/mL
Candida tropicalis [17]
  MIC: 1.18 µg/mL
  MIC50: 1.56 µg/mL
  MIC90: 1.56 µg/mL
Candida albicans [18]
  MIC: 0.79 µg/mL
Cryptococcus neoformans [26]
  MFC: 25.3 µg/mL
[19]
  MIC: 0.789 µg/mL
  MIC50: 0.79 µg/mL
  MIC90: 1.56 µg/mL
Candida albicans [20]
  MIC: 1.56 µg/mL
  MIC50: 1.56 µg/mL
  MIC90: 1.56 µg/mL
Scedosporium apiospermum
  MIC: 50.7 µg/mL
Candida parapsilosis [21]
  MIC: 0.79 µg/mL
Aspergillus flavus
  MIC: 12.7 µg/mL
[23]
  MFC50: 0.79 µg/mL
  MFC90: 1.56 µg/mL
  MFC: 0.39 µg/mL
Aspergillus fumigatus
  MIC: 12.7 µg/mL
Candida parapsilosis [24]
  MIC: 25.3 µg/mL
Exophiala spinifera
  MIC: 1.58 µg/mL
Pichia kudriavzevii [25]
  MFC50: 1.56 µg/mL
  MFC90: 3.11 µg/mL
  MFC: 0.79 µg/mL
Lichtheimia corymbifera
  MIC: 50.7 µg/mL
